This note sets out measurements from ChEMBL document CHEMBL3044956, “Nematicidal and antifungal activities of annonaceous acetogenins from Annona squamosa against various plant pathogens” (J Agric Food Chem, 2011).

Common to all, as to assay type: functional
In experiment [1] the test system is Rhizoctonia solani. Briefly: In vivo antifungal activity against Rhizoctonia solani infected rice seedlings assessed as control of rice sheath blight disease development at 5 ug/ml treated 1 day before spore inoculation measured 3-7 days after inoculation. A digest of the protocol: (§1)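 Potted seedlings sprayed to runoff with material dissolved in MeOH and diluted in 0.025% Tween 20 (5% MeOH); controls got the Tween/MeOH solution alone. Inoculated with spores or mycelial suspension 1 day later. Infected leaf or sheath area rated 3–7 days after inoculation; % control = 100(A−B)/A. Randomized complete block design, three replicates, run in duplicate; Tukey HSD.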

For experiment [2], the system named is Rhizoctonia solani. In words: In vivo antifungal activity against Rhizoctonia solani infected rice seedlings assessed as control of rice sheath blight disease development at 50 ug/ml treated 1 day before spore inoculation measured 3-7 days after inoculation. The method in brief:
as §1

The subject of experiment [3] is Bursaphelenchus xylophilus. Briefly: Nematicidal activity against second juvenile stage (J2) of Bursaphelenchus xylophilus assessed as mortality at >0.33 ug/ml after 2 days by microtiter plate assay method (Beneficial crop Pine). The method in brief:
(§2)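 Pine wood nematodes reared on B. cinerea mycelia on PDA for 7 days at 28 °C. J2s collected in 0.01% Triton X-100 water and tested in microtiter plates. Compounds in DMSO or MeOH, solvent ≤1%; solvent-only controls. Concentrations 0.004–1 μg/mL. Mortality Abbott-corrected; LC50 by probit. Two runs, three replicates each.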

The test system of experiment [4] is Bursaphelenchus xylophilus. In words: Nematicidal activity against second juvenile stage (J2) of Bursaphelenchus xylophilus assessed as mortality after 2 days by microtiter plate assay method (Beneficial crop Pine). The conditions noted are these: 48 h. A digest of the protocol: as §2
Experiment [5] deals with Colletotrichum coccodes. Briefly: In vivo antifungal activity against Colletotrichum coccodes infected red pepper seedlings assessed as control of red pepper anthracnose development at 10 ug/ml treated 1 day before spore inoculation measured 3-7 days after inoculation. A digest of the protocol: as §1
The subject of experiment [6] is Colletotrichum coccodes. Briefly: In vivo antifungal activity against Colletotrichum coccodes infected red pepper seedlings assessed as control of red pepper anthracnose development at 50 ug/ml treated 1 day before spore inoculation measured 3-7 days after inoculation. A digest of the protocol:
as §1

For experiment [7], the system named is Pyricularia oryzae. In words: In vivo antifungal activity against Magnaporthe oryzae infected rice seedlings assessed as control of rice blast disease development at 1 ug/ml treated 1 day before spore inoculation measured 3-7 days after inoculation. A digest of the protocol: as §1
In experiment [8] the test system is Pyricularia oryzae. In words: In vivo antifungal activity against Magnaporthe oryzae infected rice seedlings assessed as control of rice blast disease development at 50 ug/ml treated 1 day before spore inoculation measured 3-7 days after inoculation. A digest of the protocol: as §1
For experiment [9], the system named is Botrytis cinerea. In words: In vivo antifungal activity against Botryotinia fuckeliana infected in tomato seedlings assessed as control of tomato gray mold disease development at 50 ug/ml treated 1 day before spore inoculation measured 3-7 days after inoculation. The method in brief: as §1
In experiment [10] the test system is Botrytis cinerea. Briefly: In vivo antifungal activity against Botryotinia fuckeliana infected in tomato seedlings assessed as control of tomato gray mold disease development at 5 ug/ml treated 1 day before spore inoculation measured 3-7 days after inoculation. The method in brief:
as §1

For `OCC1=C[C@H](N[C@H]2C[C@H](CO)[C@@H](O[C@@H]3O[C@H](CO)[C@@H](O)[C@H](O)[C@H]3O)[C@H](O)[C@H]2O)[C@H](O)[C@@H](O)[C@@H]1O` [VALIDAMYCIN], the Activity in the experiment on Rhizoctonia solani [1] is reported as 70%; in the experiment with Rhizoctonia solani [2] it was 100%.

On to `CCCCCCCCCC[C@@H](O)[C@H]1CC[C@H]([C@H]2CC[C@H]([C@H](O)CCCCCCCCCCCCC3=C[C@H](C)OC3=O)O2)O1` [ISODESAACETYLUVARICIN], for which, in experiment [3], the mortality came to 100%. In addition, the LC50 in experiment [4] stood at 0.024 µg/mL.

For the compound `CCCCCCCCCC[C@H](O)[C@H]1CC[C@H]([C@H]2CC[C@H]([C@H](O)CCCCCCCCCCC3=C[C@H](C)OC3=O)O2)O1` (relative stereo) [REL-SQUAMOCIN-J], the mortality in [3] turned out to be 100%. Further, the LC50 in [4] turned out to be 0.025 µg/mL.

As to `N#Cc1sc2c(=O)c3ccccc3c(=O)c=2sc1C#N` [DITHIANON], the Activity came out at 20% in the experiment on Colletotrichum coccodes [5] and 100% with Colletotrichum coccodes [6].

On to `CN(CC[C@H](N)CC(=O)N[C@H]1CC[C@H](n2ccc(N)nc2=O)O[C@@H]1C(=O)O)C(=N)N` [BLASTADIN S], for which the figures for the Activity with Pyricularia oryzae [7] and in the experiment with Pyricularia oryzae [8] were 65.5% and 100%, respectively.

`N#Cc1c[nH]cc1-c1cccc2c1OC(F)(F)O2` [FLUDIOXONIL]: the Activity amounted to 100% with Botrytis cinerea [9] and 83% with Botrytis cinerea [10].

As for `CCCCCCCCCC[C@@H](O)[C@H]1CC[C@H]([C@H]2CC[C@H]([C@H](O)CCCCCCCCCCC3=C[C@H](C)OC3=O)O2)O1` (relative stereo) [REL-SQUAMOCIN-K], the mortality in experiment [3] was 100%. In addition, in experiment [4], the LC50 came to 0.039 µg/mL.

By mortality is commonly meant the share of the test organisms that died. Usually LC50 stands for the concentration lethal to half of the exposed cells or organisms.
